From publication PMC6785039 (Nature, 2019)
Where “and” joins values, the source holds several entries; their conditions need not be identical. Equal values may be shown once.

Tests used:
SLC19A1 [1] = target: T1, SLC19A1 (Homo sapiens, UniProt P41440); experiment: [32P] 2’3’-cGAMP uptake and competition uptake assay in THP-1 cells; assay type: cell-based; conditions: for 2’3’-cGAMP uptake, time course with inhibitor in culture medium: 500 μM, various cell lines (THP-1, U937, K562); for IC50: IC50, competition of [32P] 2’3’-cGAMP uptake, THP-1 cells, varying concentrations of competing, unlabeled ligand, 1 nM [32P] 2’3’-cGAMP; for [32P] 2’3’-cGAMP uptake in presence of unlabeled nucleotide: 200 μM competing; for CDN uptake: human cell lines and primary cells ex vivo; for CDN uptake and/or stimulation: human cells
T1 sequence (P41440 1-591): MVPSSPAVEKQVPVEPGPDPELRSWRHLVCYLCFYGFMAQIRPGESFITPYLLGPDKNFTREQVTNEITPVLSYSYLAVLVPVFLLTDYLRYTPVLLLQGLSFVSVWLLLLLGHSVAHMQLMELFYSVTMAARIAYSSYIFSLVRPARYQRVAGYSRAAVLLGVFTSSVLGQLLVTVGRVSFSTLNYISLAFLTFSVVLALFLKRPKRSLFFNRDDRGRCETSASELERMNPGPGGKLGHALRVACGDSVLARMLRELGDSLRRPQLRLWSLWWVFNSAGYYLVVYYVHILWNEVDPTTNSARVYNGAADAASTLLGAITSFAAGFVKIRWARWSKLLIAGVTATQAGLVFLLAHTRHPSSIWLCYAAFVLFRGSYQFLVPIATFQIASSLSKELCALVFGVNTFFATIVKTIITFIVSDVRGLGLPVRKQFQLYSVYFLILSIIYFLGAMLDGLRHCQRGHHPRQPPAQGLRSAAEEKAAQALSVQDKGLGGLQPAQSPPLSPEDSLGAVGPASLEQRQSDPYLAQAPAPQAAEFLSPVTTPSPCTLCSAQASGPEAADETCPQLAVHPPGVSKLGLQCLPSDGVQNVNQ

SLC19A1 [2] = target: T1, SLC19A1; experiment: [32P] 2’3’-cGAMP uptake assay in human PBMCs; assay type: cell-based
THP-1 cells = assay type: cell-based, human; conditions: hIFN-β 100 ng/ml, sulfasalazine at high concentrations
murine splenocytes = experiment: [32P] 2’3’-cGAMP uptake assay in primary murine splenocytes; assay type: cell-based, mouse; conditions: 500 μM competing, unlabeled
SLC19A1 [3] = target: T1, SLC19A1; experiment: [3H]-methotrexate uptake assay in THP-1 cells; assay type: cell-based; conditions: SLC19A1-depleted THP-1 cells, 1h
Procedure, shortened: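 Cells washed and resuspended at 4x10^6/ml in MHS buffer (20 mM HEPES, 235 mM sucrose, pH 7.4 with MgO). Exposed to 12.3 nM [3H]-methotrexate at 37°C and 5% CO2 for 1 h. Radioactivity was counted by liquid scintillation for 3 min per sample, and counts per minute were normalized to total protein.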

SLC19A1 [4] = target: T1, SLC19A1; experiment: [32P] 2’3’-cGAMP uptake assay in K562 cells; assay type: cell-based; conditions: 5 μM, one hour
STING = STING pathway activation; assay type: cell-based, human; conditions: THP-1 pre-treated with 5 μM
Procedure, shortened: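 Stimulated 4 h with 100 µM 2'3'-cGAMP, with or without digitonin (5 µg/mL). Read-outs were IFNB1 mRNA by RT-qPCR and STING dimerization/phosphorylation by semi-native PAGE immunoblot. Means of n=2 technical replicates.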

[5] = 500 μM excess, unlabeled, three hours, six healthy donors

CN1c2c(nc(N)[nH]c2=O)NCC1CNc1ccc(C(=O)N[C@@H](CCC(=O)O)C(=O)O)cc1 (stereo partly shown) [5-me-THF, 5-methyl-tetrahydrofolic acid]
2’3’-cGAMP uptake, time course with inhibitor in culture medium (SLC19A1 [1]): Sustained inhibition
IC50 (SLC19A1 [1]): 4.1 nM
completeness of inhibition of [32P] 2’3’-cGAMP uptake (SLC19A1 [1]; THP-1, compared to the other (anti-) folates): did not observe complete inhibition
trans-stimulation of 2’3’-cGAMP influx by preloading the cells (SLC19A1 [1]; THP-1, preloaded 30 min, washed, [32P] 2’3’-cGAMP for one hour): augmented
[32P] 2’3’-cGAMP uptake in PBMCs (SLC19A1 [2]; [5]): strongly inhibited
effect on reporter responses to hIFN-β (THP-1 cells): did not inhibit

Nc1ncnc2c1ncn2[C@@H]1O[C@H](COP(=O)(O)O)[C@@H](O)[C@H]1O [AMP]
[32P] 2’3’-cGAMP uptake in presence of unlabeled nucleotide (SLC19A1 [1]; THP-1, one hour): slightly inhibited

CN(Cc1cnc2nc(N)nc(N)c2n1)c1ccc(C(=O)N[C@@H](CCC(=O)O)C(=O)O)cc1 [methotrexate]
2’3’-cGAMP uptake, time course with inhibitor in culture medium (SLC19A1 [1]): Sustained inhibition
CDN uptake (SLC19A1 [1]): inhibited
CDN uptake and/or stimulation (SLC19A1 [1]): almost completely blocked
[32P] 2’3’-cGAMP uptake in PBMCs (SLC19A1 [2]; [5]): strongly inhibited
2’3’-cGAMP uptake by murine splenocytes (murine splenocytes): did not inhibit
effect on reporter responses to hIFN-β (THP-1 cells): did not inhibit
uptake of methotrexate in SLC19A1-depleted cells (SLC19A1 [3]): nearly abolished

Nc1nc(=O)c2nc(CNc3ccc(C(=O)N[C@@H](CCC(=O)O)C(=O)O)cc3)cnc2[nH]1 [folic acid]
2’3’-cGAMP uptake, time course with inhibitor in culture medium (SLC19A1 [1]): Sustained inhibition
IC50 (SLC19A1 [1]): 4800 nM and 4790 nM
CDN uptake and/or stimulation (SLC19A1 [1]): almost completely blocked

N-hydroxysuccinimide (NHS)-methotrexate [NHS-methotrexate]
2’3’-cGAMP influx in treated cells (SLC19A1 [1]; THP-1, 5 μM, one hour): much reduced
2’3’-cGAMP influx in treated cells (SLC19A1 [4]): much reduced
[32P] 2’3’-cGAMP uptake in PBMCs (SLC19A1 [2]; 5 μM pre-treatment, one hour, four healthy donors): strongly inhibited
STING activation by 2’3’-cGAMP (STING): blocks STING activation

O=C(O)c1cc(/N=N/c2ccc(S(=O)(=O)Nc3ccccn3)cc2)ccc1O [sulfasalazine]
2’3’-cGAMP uptake, time course with inhibitor in culture medium (SLC19A1 [1]): Sustained inhibition
IC50 (SLC19A1 [1]): 2100 nM and 2060 nM
CDN uptake (SLC19A1 [1]): inhibited
CDN uptake and/or stimulation (SLC19A1 [1]): almost completely blocked
[32P] 2’3’-cGAMP uptake in PBMCs (SLC19A1 [2]; [5]): strongly inhibited
effect on reporter responses to hIFN-β (THP-1 cells): blocked

Nc1nc2c(ncn2[C@@H]2O[C@H](COP(=O)(O)O)[C@@H](O)[C@H]2O)c(=O)[nH]1 [GMP]
[32P] 2’3’-cGAMP uptake in presence of unlabeled nucleotide (SLC19A1 [1]; THP-1, one hour): slightly inhibited
